Data on 56 molecules can be found in ChEMBL document CHEMBL4130408, “Photoactivation provides a mechanistic explanation for pan-assay interference behaviour of 2-aminopyrroles in lipoxygenase inhibition” (Eur J Med Chem, 2017).

This assay has as its target T1, Polyunsaturated fatty acid lipoxygenase ALOX15 (Homo sapiens) (UniProt P16050).
T1 sequence (whole entry): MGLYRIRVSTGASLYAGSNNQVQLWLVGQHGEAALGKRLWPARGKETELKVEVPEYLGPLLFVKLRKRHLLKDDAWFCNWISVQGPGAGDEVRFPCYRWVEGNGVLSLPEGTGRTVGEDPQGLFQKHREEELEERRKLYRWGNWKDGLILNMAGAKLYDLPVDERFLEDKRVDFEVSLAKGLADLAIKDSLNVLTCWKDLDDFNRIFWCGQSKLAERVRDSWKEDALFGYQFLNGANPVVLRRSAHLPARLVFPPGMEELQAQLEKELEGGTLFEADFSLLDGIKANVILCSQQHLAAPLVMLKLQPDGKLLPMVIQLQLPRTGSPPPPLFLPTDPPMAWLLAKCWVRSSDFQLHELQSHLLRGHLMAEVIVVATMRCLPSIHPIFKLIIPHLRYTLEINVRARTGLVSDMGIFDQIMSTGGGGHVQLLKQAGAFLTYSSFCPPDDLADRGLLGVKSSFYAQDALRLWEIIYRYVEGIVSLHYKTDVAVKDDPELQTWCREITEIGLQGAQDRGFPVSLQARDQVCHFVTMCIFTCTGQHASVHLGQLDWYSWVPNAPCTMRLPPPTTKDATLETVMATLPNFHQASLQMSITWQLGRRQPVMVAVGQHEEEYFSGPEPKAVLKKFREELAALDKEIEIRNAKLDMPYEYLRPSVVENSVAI
Nature of the assay: Inhibition of recombinant human 15-LOX-1 expressed in Escherichia coli BL21(DE3) assessed as residual activity at 50 uM using linoleic acid as substrate preincubated for 10 mins followed by substrate addition. The method, boiled down: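 h-15-LOX-1 (1:100 enzyme stock, 1:400 final) preincubated 10 min at room temperature with inhibitor in 25 mM HEPES pH 7.4, then linoleic acid added to 25 µM final (inhibitor 50 µM final). 13(S)-HpODE formation read as A234 over time, rate taken from linear part within first 16 min; no-inhibitor = 100%, no-enzyme = 0%. Triplicate.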

Take `Nc1[nH]c(C(=O)c2ccccc2)c(-c2cccc(C(F)(F)F)c2)c1C(=O)c1c[nH]c2ccccc12`: the Activity came to 114%.

For `Nc1[nH]c(C(=O)c2ccccc2)c(-c2ccc(Br)cc2)c1C(=O)c1ccccc1`, the Activity turned out to be 63.2%.

For the molecule `Nc1[nH]c(C(=O)c2ccccc2)c(-c2ccccc2Br)c1C(=O)NCc1ccc(-c2ccccc2)cc1`, the Activity is 91.3%.

Regarding `COc1ccc2cccc(-c3c(C(=O)c4ccc(Br)cc4)[nH]c(N)c3C(=O)NC3CCCCC3)c2c1`, the Activity came to 34%.

As for `Nc1[nH]c(C(=O)c2ccc(Cl)cc2)c(-c2ccc(Br)cc2)c1C(=O)NCc1ccc(Cl)cc1Cl`, the Activity was 105%.

Take `CC(C)(C)C(=O)c1c(N)[nH]c(C(=O)c2ccccc2)c1-c1ccccc1`: the Activity was determined as 112%.

As for `Cc1cc(C)cc(-c2c(C(=O)c3ccc(Br)cc3)[nH]c(N)c2C(=O)NCc2ccc(Cl)cc2)c1`, the Activity is 98.5%.

`Nc1[nH]c(C(=O)c2ccccc2)c(-c2ccc(Br)cc2)c1C(=O)NC1CC1`: the Activity was found to be 94.3%.

In the case of `Nc1[nH]c2cc(C(F)(F)F)ccc2c1C(=O)N1CCN(CCc2ccccc2)CC1`, the Activity is 109%.

Turning to `Nc1[nH]c(C(=O)c2ccccc2)c(-c2cccc3ccccc23)c1C(=O)NCc1ccc(Cl)cc1Cl`, the Activity is 115%.

For the molecule `Nc1[nH]c(C(=O)c2ccccc2)c(-c2ccccc2Br)c1C(=O)NCCc1c[nH]c2ccccc12`, the Activity stood at 61.9%.

Take `Cc1[nH]c2ccccc2c1C(=O)c1c(N)[nH]c(C(=O)c2ccc(Br)cc2)c1-c1ccc(Br)cc1`: the Activity is 29.7%.

`CN(C)CCCNC(=O)c1c(N)[nH]c(C(=O)c2ccc(Br)cc2)c1-c1ccc(Br)cc1`: the Activity was 114%.

For `COCCNC(=O)c1c(N)[nH]c(C(=O)c2ccc(Br)cc2)c1-c1ccc(Br)cc1`, the Activity turned out to be 103%.

For the molecule `COc1ccc(C(=O)c2[nH]c(N)c(C(=O)NCCc3ccc(Cl)cc3Cl)c2-c2ccccc2Br)cc1`, the Activity was 86.4%.

Turning to `NC(=O)c1c(N)[nH]c(C(=O)c2ccccc2)c1-c1ccccc1Cl`, the Activity turned out to be 114%.

Take `CCCCCCNC(=O)c1c(N)[nH]c(C(=O)c2ccccc2)c1-c1ccc(O)cc1`: the Activity was determined as 90.8%.

Consider `Nc1[nH]c(C(=O)c2ccc(Br)cc2)c(-c2ccc(Br)cc2)c1C(=O)NCc1ccc(F)cc1`, for which the Activity amounted to 102%.

`Nc1[nH]c(C(=O)c2ccccc2)c(-c2cccc(C(F)(F)F)c2)c1C(=O)NCCc1c[nH]c2ccccc12`: the Activity is 52.6%.

As to `Nc1[nH]c(C(=O)c2ccccc2)c(-c2ccccc2C(F)(F)F)c1C(=O)c1c[nH]c2ccccc12`, the Activity turned out to be 94.1%.

Turning to `Nc1[nH]c(C(=O)c2ccccc2)c(-c2ccc(F)cc2)c1C(=O)NCCc1c[nH]c2ccccc12`, the Activity was found to be 59.6%.

`COc1ccc2cccc(-c3c(C(=O)c4ccc(Br)cc4)[nH]c(N)c3C(=O)NCc3ccc(-c4ccccc4)cc3)c2c1`: the Activity worked out at 115%.

Consider `Nc1[nH]c(C(=O)c2ccccc2)c(-c2cccc3ccccc23)c1C(=O)c1ccc(Br)cc1`, for which the Activity amounted to 107%.

For the molecule `Nc1[nH]c(C(=O)c2ccccc2)c(-c2ccccc2C(F)(F)F)c1C(=O)NCc1ccc(F)cc1`, the Activity worked out at 92.2%.

With `COc1ccc(C(=O)c2[nH]c(N)c(C(=O)NCCc3c[nH]c4ccccc34)c2-c2ccccc2C(F)(F)F)cc1`, the Activity came to 97.2%.

In the case of `Nc1[nH]c(C(=O)c2ccccc2)c(-c2ccccc2[N+](=O)[O-])c1C(=O)NCCc1c[nH]c2ccccc12`, the Activity came out at 98.1%.

Regarding `Cc1ccccc1-c1c(C(=O)c2ccccc2)[nH]c(N)c1C(=O)c1ccc(Cl)cc1`, the Activity is 94.9%.

`COc1ccc(C(=O)c2[nH]c(N)c(C(=O)c3ccccc3)c2-c2ccc(OC)c(OC)c2)cc1`: the Activity came to 95.7%.

Consider `Nc1[nH]c(C(=O)c2ccccc2)c(-c2ccccc2)c1C(=O)NCCc1c[nH]c2ccccc12`, for which the Activity came out at 63.2%.

Consider `Nc1[nH]c(C(=O)c2ccccc2)c(-c2ccc(Cl)cc2)c1C(=O)NCCc1c[nH]c2ccccc12`, for which the Activity is 84.7%.

With `COc1ccc(C(=O)c2[nH]c(N)c(C(=O)NCCc3c[nH]c4ccccc34)c2-c2ccc(Br)cc2)cc1`, the Activity was found to be 40.1%.

For `Nc1[nH]c(C(=O)c2ccccc2)c(-c2ccc(O)cc2)c1C(=O)NCCc1c[nH]c2ccccc12`, the Activity came to 53.3%.

As for `CN(C)c1ccc(-c2c(C(=O)c3ccccc3)[nH]c(N)c2C(N)=O)cc1`, the Activity was 103%.

For the molecule `Cc1ccc([C@@H](C)NC(=O)c2c(N)[nH]c(C(=O)c3ccccc3)c2-c2ccccc2C(F)(F)F)cc1`, the Activity was found to be 96.4%.

As for `Nc1[nH]c(C(=O)c2ccccc2)c(-c2ccc(Cl)cc2)c1C(=O)c1c[nH]c2ccccc12`, the Activity is 73.9%.

Take `COc1ccc(-c2c(C(=O)c3ccccc3)[nH]c(N)c2C(=O)NC2CC2)cc1OC`: the Activity was found to be 90.2%.

Take `Nc1[nH]c(C(=O)c2ccccc2)c(-c2ccccn2)c1C(=O)NCCCCl`: the Activity came to 92.1%.

In the case of `Nc1[nH]c(C(=O)c2ccccc2)c(-c2ccc(Cl)cc2[N+](=O)[O-])c1C(=O)NCCc1c[nH]c2ccccc12`, the Activity turned out to be 72.5%.

In the case of `COc1ccc(-c2c(C(=O)c3ccccc3)[nH]c(N)c2C(=O)NCc2ccccc2)cc1OC`, the Activity came out at 90.7%.

Regarding `Nc1[nH]c(C(=O)c2ccccc2)c(-c2ccccc2Br)c1C(=O)c1cccs1`, the Activity was found to be 59.8%.

As to `N#Cc1c(N)[nH]c(C(=O)c2ccccc2)c1-c1ccccc1Br`, the Activity amounted to 62.3%.

Consider `Nc1[nH]c2cc(Cl)ccc2c1C(=O)NCCc1ccc(Cl)cc1`, for which the Activity was determined as 80.2%.

As for `CC(C)(C)C(=O)c1c(N)[nH]c(C(=O)c2ccccc2)c1-c1ccc(C(F)(F)F)cc1`, the Activity was found to be 86.9%.

Consider `Nc1[nH]c(C(=O)c2ccc(Br)cc2)c(-c2c(F)cccc2F)c1C(=O)NCCc1c[nH]c2ccccc12`, for which the Activity amounted to 69.3%.

Take `CC(C)(C)C(=O)c1c(N)[nH]c(C(=O)c2ccccc2)c1-c1cc2ccccc2nc1Cl`: the Activity worked out at 104%.

In the case of `Nc1[nH]c(C(=O)c2ccccc2)c(-c2ccccc2Cl)c1C(=O)c1ccccc1`, the Activity came to 70.9%.

With `Nc1[nH]c(C(=O)c2ccc(Cl)cc2)c(-c2ccc(Br)cc2)c1C(=O)NCCc1c[nH]c2ccccc12`, the Activity is 53.3%.

As for `Nc1[nH]c(C(=O)c2ccc(Br)cc2)c(-c2ccc(Cl)cc2)c1C(=O)NCCc1c[nH]c2ccccc12`, the Activity was determined as 19.3%.

Turning to `COC(=O)c1c(N)[nH]c(C(=O)c2ccccc2)c1-c1ccc(Cl)cc1`, the Activity was 96%.

Take `Nc1[nH]c(C(=O)c2ccc(Br)cc2)c(-c2ccc(Br)cc2)c1C(=O)NCc1cccc2ccccc12`: the Activity was 77.6%.

As for `Cc1[nH]c2ccccc2c1C(=O)NCc1ccc(CNC(=O)c2c(N)[nH]c3ccccc23)cc1`, the Activity is 115%.

Regarding `CC(NC(=O)c1c(N)[nH]c(C(=O)c2ccc(Cl)cc2)c1-c1ccc(Br)cc1)c1cccc2ccccc12` (stereo unspecified), the Activity is 122%.

With `Cc1ccc([C@H](C)NC(=O)c2c(N)[nH]c(C(=O)c3ccccc3)c2-c2cc(Cl)cc(Cl)c2)cc1`, the Activity came to 77.3%.

In the case of `COc1ccc(-c2c(C(=O)c3ccccc3)[nH]c(N)c2C(=O)NCCc2c[nH]c3ccccc23)cc1`, the Activity stood at 35.3%.

In the case of `Nc1[nH]c(C(=O)c2ccccc2)c(-c2ccc(F)cc2)c1C(=O)Cc1ccccc1`, the Activity was 75.1%.

For the molecule `Nc1[nH]c(C(=O)c2ccc(Br)cc2)c(-c2ccc3ccccc3c2)c1C(=O)NCCc1c[nH]c2ccccc12`, the Activity stood at 36%.
